Experiment [1] in a line: Ratio of antiviral activity against HIV1 NL4-3 Env-deficient VSV-G pseudotyped virus infected in human SUP-T1 cells assessed as inhibition of late stage viral production when host cells were infected with compound pretreated viral particles to antiviral activity against HIV1 NL4-3 VSV-G pseudotyped virus infected in human SUP-T1 cells assessed as inhibition of early stage viral production. Type of experiment: functional, Human immunodeficiency virus 1. The gist of the method:
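Ratio taken from single-round VSV-G pseudotyped HIV-1(NL4-3) luciferase assays in SupT1 cells (quintuplicate). It is late-stage inhibition (compound given to producer 293T cells after transfection) divided by early-stage inhibition (compound added after SupT1 infection), or the reverse.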

For experiment [2], the target named is Human immunodeficiency virus type 1 reverse transcriptase (Human immunodeficiency virus 1, UniProt Q72547). The experiment is described as follows: Inhibition of wild type HIV-1 NL4-3 reverse transcriptase using random mRNA as template and GADPH as primer measured at 42 degreeC for 5 mins, 95 degreeC for 10sec and 60 degreeC for 60 sec by qRT-PCR analysis.

Experiment [3] concerns the target Human immunodeficiency virus type 1 protease (Human immunodeficiency virus 1, UniProt Q72874). The experiment is described as follows: Inhibition of wild type HIV1 protease expressed in Escherichia coli using Arg-Glu (EDANS)-Ser-Gln-Asn-Tyr-Pro-Ile-Val-Gln-Lys(DABCYL)-Arg as substrate preincubated for 20 to 30 mins followed by substrate addition and measured for 10 mins by FRET assay. Summed up:
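Recombinant HIV-1 PR was expressed in E. coli and purified. It was mixed with inhibitor (DMSO stock) for 20–30 min at room temperature before addition of the EDANS/DABCYL-labelled peptide. Buffer: 0.1 M sodium acetate, 1 M NaCl, 1 mM EDTA, 1 mM DTT, 2% DMSO, 1 mg/mL BSA, pH 4.7. Triplicate; mean of three independent experiments.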

In experiment [4] the test system is Human immunodeficiency virus 1. The experiment is described as follows: Antiviral activity against HIV1 NL4-3 VSV-G pseudotyped virus infected in human SUP-T1 cells assessed as inhibition of early stage viral production measured after 48 hrs by luciferase assay. Format: functional, organism-based. The following applies: Human immunodeficiency virus 1, NL4-3, SUP-T1, 48 h. Summed up: (§1)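 Early-stage assay: SupT1 cells (1 × 10⁵/mL) were infected with VSV-G-pseudotyped HIV-1(NL4-3), and compounds were added afterward, with final DMSO held at 1% (v/v). After 48 h the cells were lysed and firefly luciferase activity was measured. Quintuplicate; inhibition at one fixed concentration and EC50.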

For experiment [5], the system named is Human immunodeficiency virus 1. The experiment is described as follows: Antiviral activity against HIV1 NL4-3 Env-deficient VSV-G pseudotyped virus infected in human SUP-T1 cells assessed as inhibition of late stage viral production when host cells were infected with compound pretreated viral particles at 10 uM measured after 48 hrs by luciferase assay relative to control. Type of experiment: functional. The following applies: Human immunodeficiency virus 1, NL4-3, SUP-T1. The gist of the method:
(§2)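 Late-stage assay: VSV-G pseudotyped HIV-1 was made by co-transfecting 293T cells with pNL4-3-E⁻R⁻ (or DRV-resistant variants) plus pHCMV-G. Inhibitors in DMSO were added to the medium 5 h post-transfection. After 48 h at 37 °C, supernatant virus infected SupT1 cells for 48 h, and luciferase was read in the newly infected cells. Quintuplicate; inhibition at one fixed concentration and EC50.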

Experiment [6] relates to Human immunodeficiency virus 1. The experiment is described as follows: Antiviral activity against HIV1 NL4-3 VSV-G pseudotyped virus infected in human SUP-T1 cells assessed as inhibition of early stage viral production at 10 uM measured after 48 hrs by luciferase assay relative to control. Type of experiment: functional. The following applies: Human immunodeficiency virus 1, NL4-3, SUP-T1. Summed up:
as §1

In experiment [7] the test system is Human immunodeficiency virus 1. The experiment is described as follows: Antiviral activity against HIV1 NL4-3 Env-deficient VSV-G pseudotyped virus infected in human SUP-T1 cells assessed as inhibition of late stage viral production when host cells were infected with compound pretreated viral particles measured after 48 hrs by luciferase assay. Type of experiment: functional, organism-based. To be noted: Human immunodeficiency virus 1, NL4-3, SUP-T1. Summed up: as §2

Molecules are shown by their SMILES.

Consider `CSc1ccc(S(=O)(=O)N(CC(C)C)C[C@@H](O)[C@H](Cc2ccccc2)NC(=O)CCc2ccc(O)c(O)c2)cc1`, for which the Ratio in experiment [1] came out at 1.43. Besides, the IC50 is 0.43 nM in experiment [2] and 2.02 nM in experiment [3]. Further, the EC50 was determined as 8320 nM in experiment [4] and 2310 nM in experiment [7]. The inhibition at 10 µM is 97% in experiment [5] and 68% in experiment [6].
As to `COc1cc(/C=C/C(=O)N[C@@H](Cc2ccccc2)[C@H](O)CN(CC(C)C)S(=O)(=O)c2ccc(N)cc2)cc(OC)c1O`, in experiment [1], the Ratio is reported as 2.14. In addition, the values for the IC50 in experiment [2] and in experiment [3] were 1.5 nM and 144 nM, respectively. The EC50 in experiment [4] amounted to 68000 nM; in experiment [7], 37400 nM. Besides, the inhibition at 10 µM in experiment [5] was found to be 30%; in experiment [6] it was 14%.
